{"data": "Results collected from several papers", "BTK": "Tyrosine-protein kinase BTK (BTK, Homo sapiens, UniProt Q06187)", "BTK R28H": "Tyrosine-protein kinase BTK (BTK, Homo sapiens, UniProt Q06187, R28H)", "note": "Compare with care: the assays were run in different laboratories."}
{"SMILES": "Oc1cccc(-c2nc(N3CCOCC3)c3oc4ncccc4c3n2)c1", "target": "BTK", "read-out": "enzyme activity", "mode": "inhibitor", "concentration": "10 µM", "measurement": "remaining activity", "result": "82%"}
{"SMILES": "FC(F)(F)c1ccc2c(c1)nc(-c1cccnc1)n2C1CC1", "target": "BTK", "read-out": "cell-free assay", "method": "competition with immobilised ligand", "concentration": "1 µM", "measurement": "remaining binding", "result": "93%"}
{"SMILES": "Cc1ccc(C(=O)NCc2ccsc2)cc1C#Cc1cn(C(C)C)c2ncnc(N)c12", "target": "BTK", "read-out": "enzyme activity", "mode": "inhibitor", "concentration": "1 µM", "measurement": "activity vs control", "result": "73%"}
{"SMILES": "C[C@@H]1CN(c2cc(-c3n[nH]c4ccc(OC5(C)CC5)cc34)ncn2)C[C@H](C)O1", "target": "BTK", "read-out": "cell-free assay", "method": "competition with immobilised ligand", "concentration": "0.1 µM", "measurement": "remaining binding", "result": "73%"}
{"SMILES": "COc1ccc(F)cc1C(=O)NCc1ccc(-c2nn([C@@H](C)C(F)(F)F)c(N)c2C(N)=O)cc1", "target": "Tyrosine-protein kinase BTK (BTK, Homo sapiens, UniProt Q06187, C481S)", "read-out": "binding", "method": "SPR", "measurement": "koff", "result": "0.00013 s⁻¹"}
{"SMILES": "Cc1cc(NC(=O)c2cccc(S(F)(F)(F)(F)F)c2)cc(-n2ccn3nc(-c4cccnc4)cc23)c1", "target": "BTK", "read-out": "cell-free assay", "method": "competition with immobilised ligand", "concentration": "1 µM", "measurement": "remaining binding", "result": "83.8%"}
{"SMILES": "Nc1nc(Nc2ccccc2)sc1C(=O)c1c(F)cccc1F", "target": "BTK", "read-out": "enzyme activity", "mode": "inhibitor", "concentration": "10 µM", "measurement": "remaining activity", "result": "68%"}
{"SMILES": "CC(C)(C)c1nc(-c2cccc(NS(=O)(=O)c3c(F)cccc3F)c2F)c(-c2ccnc(N)n2)s1", "target": "BTK", "read-out": "enzyme activity", "mode": "inhibitor", "method": "radiometric", "concentration": "1 µM", "measurement": "remaining activity", "result": "96%"}
{"SMILES": "CC(C)(C=C(C#N)C(=O)N1CCC[C@H]1Cn1nc(-c2ccc(Oc3ccccc3)cc2F)c2c(N)ncnc21)N1CCOCC1", "target": "BTK", "read-out": "enzyme activity", "mode": "inhibitor", "measurement": "KI (inactivation)", "result": "14 nM"}
{"SMILES": "CCC(=O)N[C@H]1CC[C@@H](C(=O)N(C)c2ccc(-c3nc4ccccc4o3)cc2)C1", "target": "BTK", "read-out": "cell-free assay", "method": "competition with immobilised ligand", "concentration": "1 µM", "measurement": "remaining binding", "result": "77%"}
{"SMILES": "Cc1cnc(NC2CCOCC2)nc1-n1cnc(C(=O)NC(CN)c2cc(F)cc(Cl)c2)c1 (stereo not drawn)", "target": "BTK R28H", "read-out": "enzyme activity", "mode": "inhibitor", "method": "radiometric", "concentration": "1 µM", "measurement": "remaining activity", "result": "99%"}
{"SMILES": "C=CC(=O)N1CCC[C@@H]1Cn1nc(-c2ccc(Oc3ccccc3)cc2F)c2c(N)ncnc21", "target": "BTK", "read-out": "enzyme activity", "mode": "inhibitor", "measurement": "kinact/KI", "result": "1.9e+06 M⁻¹ s⁻¹"}
{"SMILES": "CN(C)C1CCN(CC#Cc2nn(C3CCCC3)c3nc(NCc4ccccc4)ncc23)C1 (stereo not drawn)", "target": "BTK", "read-out": "enzyme activity", "mode": "inhibitor", "method": "FRET", "concentration": "1 µM", "measurement": "inhibition", "result": "5%"}
{"SMILES": "COc1ccc(COc2ccc(Cc3cnc(N)nc3N)cc2OC)cc1", "target": "BTK", "read-out": "cell-free assay", "concentration": "0.5 µM", "measurement": "remaining signal", "result": "104%"}
{"SMILES": "COc1cc(Cl)c(C(=O)N[C@@H](CN[C@H]2CC[C@@H](N)CC2)Cc2ccc(C#N)cc2)cc1-c1ccc(CN[C@H](C)c2ccc(C)cc2)o1", "target": "BTK", "read-out": "enzyme activity", "mode": "inhibitor", "concentration": "1 µM", "measurement": "remaining activity", "result": "114%"}
{"SMILES": "COc1cc(Nc2cnc(C#N)c(O[C@H](C)CN(C)C)n2)ncc1-c1cnn(C)c1", "target": "BTK", "read-out": "enzyme activity", "mode": "inhibitor", "method": "radiometric", "concentration": "1 µM", "measurement": "remaining activity", "result": "88%"}
{"SMILES": "O=C(Nc1cnn(-c2csc(C(=O)NC3COC3)c2)c1)Nc1ccccc1Cl", "target": "BTK", "read-out": "enzyme activity", "mode": "inhibitor", "concentration": "5 µM", "measurement": "remaining activity", "result": "92.6%"}
{"SMILES": "Nc1ncnc2occ(-c3ccc(NC(=O)Nc4cc(C(F)(F)F)ccc4F)cc3)c12", "target": "BTK", "read-out": "cell-free assay", "concentration": "20 µM", "measurement": "remaining signal", "result": "26%"}
{"SMILES": "Cc1cc(NC(=O)c2cccc3cc(-c4cccc5[nH]nc(N)c45)ccc23)ccc1F", "target": "BTK", "read-out": "enzyme activity", "mode": "inhibitor", "concentration": "0.1 µM", "measurement": "activity vs control", "result": "99%"}
{"SMILES": "COc1ccc2c(c1)O[C@@H](c1ccc(OC)c(OC)c1)C[C@H]2NC(=O)C1(c2ccc3c(c2)OC(F)(F)O3)CC1", "target": "BTK", "read-out": "cell-free assay", "method": "competition with immobilised ligand", "concentration": "1 µM", "measurement": "remaining binding", "result": "81%"}
{"SMILES": "COc1cc(/C=C/C(=O)CC(=O)/C=C/c2ccc(O)c(OC)c2)ccc1O", "target": "BTK", "read-out": "enzyme activity", "mode": "inhibitor", "concentration": "1 µM", "measurement": "activity vs control", "result": "90%"}
{"SMILES": "CNCc1ccccc1-c1csc([C@H](C)Nc2nc(C)nc3cc(OC)c(OC)cc23)c1", "target": "BTK", "read-out": "cell-free assay", "method": "competition with immobilised ligand", "concentration": "1 µM", "measurement": "remaining binding", "result": "89%"}
{"SMILES": "N#CCCc1ccc2c(c1)-c1[nH]c3ccc([N+](=O)[O-])cc3c1CC(=O)N2", "target": "BTK", "read-out": "cell-free assay", "concentration": "0.5 µM", "measurement": "remaining signal", "result": "94.6%"}
{"SMILES": "CN(C)CC#Cc1ccc(OCCCc2sc(N3CCc4cccc(C(=O)Nc5nc6ccccc6s5)c4C3)nc2C(=O)O)c(F)c1", "target": "BTK", "read-out": "cell-free assay", "method": "competition with immobilised ligand", "concentration": "1 µM", "measurement": "remaining binding", "result": "96%"}
{"SMILES": "COc1cc2c(N3CCN(C(=O)Nc4ccc(OC(C)C)cc4)CC3)ncnc2cc1OCCCN1CCCCC1", "target": "BTK", "read-out": "cell-free assay", "concentration": "0.5 µM", "measurement": "remaining signal", "result": "102%"}
{"SMILES": "CNC(=O)c1ccc(Nc2ncc(C(F)(F)F)c(NCc3nccnc3N(C)S(C)(=O)=O)n2)cc1", "target": "BTK", "read-out": "cell-free assay", "method": "competition with immobilised ligand", "concentration": "0.1 µM", "measurement": "remaining binding", "result": "83%"}
{"SMILES": "Cc1ccc(NC(=O)c2ccc(C)c(C(F)(F)F)c2)cc1C#Cc1nn(C2CCC(O)CC2)c2ncnc(N)c12 (stereo not drawn)", "target": "BTK R28H", "read-out": "cell-free assay", "concentration": "10 µM", "measurement": "remaining signal", "result": "71%"}
